Results taken from ChEMBL document CHEMBL5096186, “Design, Synthesis, and Biological Evaluation of Novel Pyrimido[4,5-b]indole Derivatives Against Gram-Negative Multidrug-Resistant Pathogens” (J Med Chem, 2021).
In brackets after ≈: the same amount, converted by molar mass. Activity calls are given as the source filed them. The rule behind the calls is not given here.

How the values were obtained:
Escherichia coli [1] = test: Antibacterial activity against multidrug resistant wild type Escherichia coli NCTC 13353 assessed as reduction in bacterial growth incubated for 18 to 20 hrs by CLSI based microdilution method; type: functional; conditions: time 18-20 hrs
Method in brief: (§1)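 Broth microdilution per CLSI. Compounds dissolved in DMSO (levofloxacin and meropenem in water) as 64 μg/mL stock, then serial twofold dilutions in broth giving 64 to 0.008 μg/mL. […] Clinical isolates tested as several strains per group; racemic GP-1 served as positive control; values given as MIC ranges.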

Acinetobacter baumannii [2] = test: Antibacterial activity against wild type Acinetobacter baumannii NCTC 13304 assessed as reduction in bacterial growth incubated for 18 to 20 hrs by CLSI based microdilution method; type: functional; conditions: time 18-20 hrs; method in brief: as §1
[3] = Metabolic stability in human liver microsome assessed as intrinsic clearance at 0.1 uM in presence of NADPH incubated upto 60 mins by LC-MS/MS analysis; type: ADME; conditions: microsomes, 1 h
Method in brief: (§2)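 Compound at 0.1 μM final, in 0.01% DMSO with 0.005% BSA. Incubated with rat or human liver microsomes at 0.33 mg/mL in 0.1 M Tris-HCl, pH 7.4, with 5 mM MgCl₂ and 1 mM NADPH, at 37 °C. Samples at 0, 7, 17, 30 and 60 min quenched with cold methanol and analysed by LC-MS/MS. Half-life, Cl_int and MF% derived as previously described.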

[4] = Cytotoxicity against human L02 cells assessed as cell viability measured for 48 hrs by CCK-8 assay; type: toxicity, cell-based
Method in brief: (§3)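 Cells seeded at 1 × 10⁴ per well and grown for 48 h. Then exposed to test articles at 1–200 μM for another 48 h (n = 6). Viability by CCK-8 added for 2 h, absorbance read at 450 nm. CC50 calculated and reported as the mean.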

Klebsiella pneumoniae [5] = test: Antibacterial activity agains wild type Klebsiella pneumoniae ATCC BAA-1705 assessed as reduction in bacterial growth incubated for 18 to 20 hrs by CLSI based microdilution method; type: functional; conditions: time 18-20 hrs
Method in brief: (§4)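 CLSI broth microdilution. Compounds in DMSO (levofloxacin and meropenem in water), serial twofold dilutions in broth, 64 to 0.008 μg/mL. […] Results reported as MIC ranges across strains.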

[6] = Clearance in Sprague-Dawley rat at 20 mg/kg, iv measured upto 24 hrs by LC-MS/MS analysis; type: ADME, organism-based; conditions: in vivo
Method in brief: (§5)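 Male Sprague-Dawley rats, n = 3 per group, single intravenous dose. For 4 mg/kg: 180–280 g rats, vehicle 5% DMSO + 5% EtOH + 40% PEG300 + 50% saline, blood from the retrobulbar vein at 0.05–24 h. For 5 and 20 mg/kg: 180–300 g rats, vehicle 5% DMSO + 5% solutol + 90% saline, sampled at 0.083–24 h. Plasma quantified by LC/MS/MS. Parameters from mean plasma concentration by noncompartmental analysis; values are mean ± standard deviation.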

Pseudomonas aeruginosa [7] = test: Antibacterial activity against IMP4-producing multidrug resistant Pseudomonas aeruginosa assessed as reduction in bacterial growth incubated for 18 to 20 hrs by CLSI based microdilution method; type: functional; conditions: time 18-20 hrs; method in brief: as §1
[8] = Clearance in Sprague-Dawley rat at 5 mg/kg, iv measured upto 24 hrs by LC-MS/MS analysis; type: ADME, organism-based; conditions: in vivo; method in brief: as §5
[9] = Cytotoxicity against human HEK293 cells assessed as cell viability measured for 48 hrs by CCK-8 assay; type: toxicity, cell-based; method in brief: as §3
[10] = Metabolic stability in rat liver microsome assessed as intrinsic clearance at 0.1 uM in presence of NADPH incubated upto 60 mins by LC-MS/MS analysis; type: ADME; conditions: microsomes, 1 h; method in brief: as §2
[11] = target: Voltage-gated inwardly rectifying potassium channel KCNH2 (Homo sapiens, UniProt Q12809); test: Inhibition of hERG potassium channel assessed as […] at -80 mV holding potential incubated for 120 seconds by whole cell-automated voltage clamp analysis assay; type: toxicity
Method in brief: (§6)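 Automated whole-cell patch clamp, holding potential −80 mV. Voltage protocol applied every 20 s. Baseline set with external solution containing 0.1% DMSO and stabilised 3 min. Compound applied until steady state, at least 3 min, then washout. Maximum tested concentration 40 μM, or 3 μM for cisapride as positive control.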

Acinetobacter baumannii [12] = test: Antibacterial activity against OXA23-producing multidrug resistant Acinetobacter baumannii infected in iv dosed kunming mouse measured after 24 hrs; type: functional, organism-based; conditions: dose 10-30 mg/kg, DDE = dose-dependent effect
Method in brief: (§7)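 Neutropenic thigh model in Kunming mice (18−22 g, half male/half female; 8 per dosed group, 13 vehicle). Cyclophosphamide given ip 4 days (150 mg/kg) and 1 day (100 mg/kg) before infection. Right posterior thigh injected im with 0.1 mL of 10⁷ cfu/mL OXA-23 MDR A. baumannii clinical isolate. Iv tail dosing at 10, 20, 30 mg/kg 2 h post-infection; levofloxacin 30 mg/kg iv; saline vehicle. Thighs homogenised in saline for cfu after 24 h.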

[13] = Metabolic stability in human liver microsome assessed as elimination half life at 0.1 uM in presence of NADPH incubated upto 60 mins by LC-MS/MS analysis; type: ADME; conditions: liver microsomes, read-out: beta t1/2; method in brief: as §2
[14] = Elimination half life in Sprague-Dawley rat at 5 mg/kg, iv measured upto 24 hrs by LC-MS/MS analysis; type: ADME, organism-based; conditions: in vivo, read-out: beta t1/2 (converted); method in brief: as §5
[15] = Volume of distribution at the steady state in Sprague-Dawley rat at 5 mg/kg, iv measured upto 24 hrs by LC-MS/MS analysis; type: ADME, organism-based; conditions: in vivo, read-out: Vdss; method in brief: as §5
[16] = MRT in Sprague-Dawley rat at 5 mg/kg, iv measured upto 24 hrs by LC-MS/MS analysis; type: ADME, organism-based; conditions: in vivo; method in brief: as §5
Escherichia coli [17] = test: Antibacterial activity against ESBL-producing multidrug resistant Escherichia coli assessed as reduction in bacterial growth incubated for 18 to 20 hrs by CLSI based microdilution method; type: functional; conditions: time 18-20 hrs; method in brief: as §1
Acinetobacter baumannii [18] = test: Bactericidal activity against OXA23-producing multidrug resistant Acinetobacter baumannii infected in dosed kunming mouse at 30 mg/kg, iv measured after 24 hrs; type: functional, organism-based; method in brief: as §7
[19] = MRT in Sprague-Dawley rat at 20 mg/kg, iv measured upto 24 hrs by LC-MS/MS analysis; type: ADME, organism-based; conditions: in vivo; method in brief: as §5
Acinetobacter baumannii [20] = test: Antibacterial activity agains OXA23-producing multidrug resistant Acinetobacter baumannii assessed as reduction in bacterial growth incubated for 18 to 20 hrs by CLSI based microdilution method; type: functional; conditions: time 18-20 hrs; method in brief: as §1
[21] = Volume of distribution at the steady state in Sprague-Dawley rat at 20 mg/kg, iv measured upto 24 hrs by LC-MS/MS analysis; type: ADME, organism-based; conditions: in vivo, read-out: Vdss; method in brief: as §5
Pseudomonas aeruginosa [22] = test: Antibacterial activity against wild type Pseudomonas aeruginosa ATCC 27853 assessed as reduction in bacterial growth incubated for 18 to 20 hrs by CLSI based microdilution method; type: functional; conditions: time 18-20 hrs; method in brief: as §4
[23] = AUC (0 to infinity) in Sprague-Dawley rat at 20 mg/kg, iv measured upto 24 hrs by LC-MS/MS analysis; type: ADME, organism-based; design: dose 20 mg/kg, time < 24 hrs, route iv; conditions: in vivo; method in brief: as §5
[24] = Metabolic stability in rat liver microsome assessed as elimination half life at 0.1 uM in presence of NADPH incubated upto 60 mins by LC-MS/MS analysis; type: ADME; conditions: liver microsomes, read-out: beta t1/2; method in brief: as §2
[25] = Elimination half life in Sprague-Dawley rat at 20 mg/kg, iv measured upto 24 hrs by LC-MS/MS analysis; type: ADME, organism-based; conditions: in vivo, read-out: beta t1/2 (converted); method in brief: as §5
[26] = Metabolic stability in rat liver microsome assessed as metabolic bioavailability at 0.1 uM in presence of NADPH incubated upto 60 mins by LC-MS/MS analysis; type: ADME; conditions: liver microsomes; method in brief: as §2
Klebsiella pneumoniae [27] = test: Antibacterial activity against KPC2-producing multidrug resistant Klebsiella pneumoniae assessed as reduction in bacterial growth incubated for 18 to 20 hrs by CLSI based microdilution method; type: functional; conditions: time 18-20 hrs; method in brief: as §1
[28] = Metabolic stability in human liver microsome assessed as metabolic bioavailability at 0.1 uM in presence of NADPH incubated upto 60 mins by LC-MS/MS analysis; type: ADME; conditions: liver microsomes; method in brief: as §2
Klebsiella pneumoniae [29] = test: Antibacterial activity agains wild type Klebsiella pneumoniae ATCC BAA-2470 assessed as reduction in bacterial growth incubated for 18 to 20 hrs by CLSI based microdilution method; type: functional; conditions: time 18-20 hrs; method in brief: as §1
Escherichia coli [30] = test: Antibacterial activity against multidrug resistant wild type Escherichia coli ATCC BAA-2340 assessed as reduction in bacterial growth incubated for 18 to 20 hrs by CLSI based microdilution method; type: functional; conditions: time 18-20 hrs; method in brief: as §1
[31] = target: hERG (KCNH2) potassium channel (Homo sapiens, UniProt Q12809); test: Inhibition of hERG potassium channel assessed as maximum inhibition rate at 40 uM at -80 mV holding potential incubated for 120 seconds by whole cell-automated voltage clamp analysis assay relative to control; type: toxicity; conditions: time 120 sec; method in brief: as §6
[32] = AUC (0 to infinity) in Sprague-Dawley rat at 5 mg/kg, iv measured upto 24 hrs by LC-MS/MS analysis; type: ADME, organism-based; design: time < 24 hrs, dose 5 mg/kg, route iv; conditions: in vivo; method in brief: as §5

hERG (KCNH2) potassium channel, sequence (Q12809 whole entry): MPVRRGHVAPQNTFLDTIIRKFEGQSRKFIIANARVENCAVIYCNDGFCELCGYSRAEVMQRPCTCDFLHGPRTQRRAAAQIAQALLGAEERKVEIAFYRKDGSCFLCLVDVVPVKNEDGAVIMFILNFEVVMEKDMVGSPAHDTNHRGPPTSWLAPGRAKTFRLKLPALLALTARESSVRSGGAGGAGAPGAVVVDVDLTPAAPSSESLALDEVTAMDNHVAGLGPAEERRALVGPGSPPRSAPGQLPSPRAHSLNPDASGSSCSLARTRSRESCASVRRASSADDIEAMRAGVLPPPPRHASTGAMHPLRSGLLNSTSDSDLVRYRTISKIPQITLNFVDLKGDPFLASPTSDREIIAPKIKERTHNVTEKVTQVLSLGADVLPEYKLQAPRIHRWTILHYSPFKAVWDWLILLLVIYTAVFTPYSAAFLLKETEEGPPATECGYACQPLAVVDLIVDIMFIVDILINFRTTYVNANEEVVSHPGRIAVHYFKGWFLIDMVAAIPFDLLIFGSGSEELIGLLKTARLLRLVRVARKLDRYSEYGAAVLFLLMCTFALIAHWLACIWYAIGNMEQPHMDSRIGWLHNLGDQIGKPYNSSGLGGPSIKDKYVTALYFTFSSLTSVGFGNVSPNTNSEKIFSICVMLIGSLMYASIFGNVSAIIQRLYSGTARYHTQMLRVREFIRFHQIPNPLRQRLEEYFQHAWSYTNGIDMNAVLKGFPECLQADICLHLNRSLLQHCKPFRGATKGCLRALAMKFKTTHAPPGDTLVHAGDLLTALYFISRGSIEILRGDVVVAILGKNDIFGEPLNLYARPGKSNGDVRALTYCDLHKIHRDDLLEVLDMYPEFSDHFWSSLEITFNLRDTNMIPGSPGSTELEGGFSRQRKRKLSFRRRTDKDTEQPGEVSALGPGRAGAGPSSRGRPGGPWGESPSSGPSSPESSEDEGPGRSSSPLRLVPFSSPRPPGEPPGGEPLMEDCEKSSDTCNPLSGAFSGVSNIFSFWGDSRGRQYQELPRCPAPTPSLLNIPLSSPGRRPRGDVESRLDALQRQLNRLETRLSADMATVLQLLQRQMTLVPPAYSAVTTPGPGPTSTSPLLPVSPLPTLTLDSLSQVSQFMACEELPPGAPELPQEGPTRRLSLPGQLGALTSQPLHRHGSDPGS
Voltage-gated inwardly rectifying potassium channel KCNH2, sequence (Q12809 whole entry): as above

Compound: CNc1cc(F)cc2c1[nH]c1nc(Oc3cnc(C)nc3)nc(N3CC(=C(C)[C@@H](C)N)C3)c12
- MIC (Escherichia coli [1]): 0.125 µg/mL (≈ 0.279 µM)
- MIC (Acinetobacter baumannii [2]): 0.25 µg/mL (≈ 0.557 µM)
- CLH [3]: 28.4 mL/min/g
- CC50 at 48 h [4]: 16 µM
- MIC (Klebsiella pneumoniae [5]): 4 µg/mL (≈ 8.92 µM)
- clearance [6]: 57.7 mL/min/kg
- MIC (Pseudomonas aeruginosa [7]): 4 µg/mL (≈ 8.92 µM)
- clearance [8]: 76.6 mL/min/kg
- CC50 at 48 h [9]: 19 µM
- CLH [10]: 252 mL/min/g
- IC50 [11]: > 40 µM
- Activity (Acinetobacter baumannii [12]): Dde
- half-life at 0.1 µM [13]: 1.23 h
- half-life [14]: 8.5 h
- Vd [15]: 35.7 L/kg
- MRT [16]: 7.8 h
- MIC (Escherichia coli [17]): 0.5 µg/mL (≈ 1.11 µM)
- Activity (Acinetobacter baumannii [18]): Active
- MRT [19]: 3.1 h
- MIC (Acinetobacter baumannii [20]): 0.25 µg/mL (≈ 0.557 µM)
- Vd [21]: 10.8 L/kg
- MIC (Pseudomonas aeruginosa [22]): 2 µg/mL (≈ 4.46 µM)
- AUC(0-inf) [23]: 5790 ng·h/mL
- half-life at 0.1 µM [24]: 8.3 min
- half-life [25]: 5.9 h
- Fh at 1 h, 0.1 µM [26]: 15%
- MIC (Klebsiella pneumoniae [27]): 2 µg/mL (≈ 4.46 µM)
- Fh at 1 h, 0.1 µM [28]: 40.8%
- MIC (Klebsiella pneumoniae [29]): 2 µg/mL (≈ 4.46 µM)
- MIC (Escherichia coli [30]): 0.5 µg/mL (≈ 1.11 µM)
- inhibition at 2 min, 40 µM [31]: 18.3%
- AUC(0-inf) [32]: 1100 ng·h/mL
